Bioassay records deposited in PubChem BioAssay by several laboratories.
The list is not random: actives were taken first. Their share in the collection is about 6.4%.
Ecoli WT expand = blocks growth of wild type E. coli BW25113; OD600 absorbance; 0.15% of 98,000 active; AID 710; growth inhibition, % at 100 µM;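 active means growth inhibition above about 50% at one test dose, limit read from the data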;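 further: growth measured after 20 h incubation at 37 °C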
Jurkat viability = cytotoxicity toward Jurkat cells; inhibition, % at 4 µM; 1.2% of 56,000 active; Jurkat E6.1 viability, ATP luminescence, 48 h;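 active means inhibition above the mean inhibition of all tested compounds plus 3 SD, cut at about 28% in these data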
H69AR inhibit = growth inhibitors of human H69AR lung tumor cells | H69AR lung tumor viability, ATP luminescence, 72 h; hits give low values | viability, % at 10 µM | AID 598 | 6% of 85,000 active;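 active means viability at or below 40%; inactive means viability above 40%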;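 further: multidrug resistant small cell line overexpressing MRP-1 efflux transporter; 100% = mean luminescence of untreated control wells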
HUVEC inhibit = inhibitors of human endothelial cell proliferation; viability, % at 10 µM (by protocol); 1.1% of 86,000 active; AID 648; HUVEC proliferation, CellTiter-Glo luminescence, 72 h; hits give low values;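 active means viability at or below 30%; inactive means viability above 30%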;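 further: 100% = median luminescence of DMSO-only cell control wells on each plate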
tolC growth inh = blocks growth of E. coli BW25113 tolC mutant; OD615; growth inhibition, % at 10 µM (by protocol); 2.2% of 65,000 active; AID 573;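 active means growth inhibition at or above a cutoff equal to the mean over every tested compound plus 3 SD, cut at about 60% in these data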;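 further: growth measured after 20 h incubation at 37 °C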
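Material: E. coli BW25113 ΔtolC::kan, tolC deletion mutant strain. Measure: percent growth inhibition. Schedule: 37 °C, 20 h exposure. Doses: single-point testing at 10 µM. Signal: A615 absorbance measurement. Buffer or medium: kanamycin-containing LB broth (50 µg/mL).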
Fibroblast inh = blocks proliferation of human lung fibroblasts | LL 47 human lung fibroblast viability, ATP luminescence; hits give low values | viability, % at 10 µM | 1.1% of 85,000 active | AID 719;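 active means viability at or below 50% in the single dose screen; inactive means viability above 50%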;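 further: compound exposure lasted 72 h before the ATP readout; 100% = median luminescence of untreated cell-only wells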
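Assay system: human lung fibroblast line LL 47, low passage. Input: 1,150 fibroblasts seeded per well. Times: overnight cell rest, 72 h compound treatment at 37 °C. Evaluation: % viability of median cell-only signal. Technique: luminescent ATP detection, CellTiter-Glo. Control set: cell-only wells, no compound.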
* = called active by the depositor; · = no result shown.

SMILES	Ecoli WT expand	Jurkat viability	H69AR inhibit	HUVEC inhibit	tolC growth inh	Fibroblast inh
COc1cc2c3nnc(-c4ccc(F)cc4)c-3cn(Cc3ccc(F)cc3)c2cc1OC	-4.0	·	-0.4*	2.6*	·	10.2*
Cc1cc(N)n2ncc(-c3cccc(Br)c3)c2n1	6.0	0.8	26.4*	46.3	13.8	65.9
CC1CN(S(=O)(=O)c2ccc(NC(=O)c3ccco3)cc2)CC(C)O1 (centres undefined)	6.0	·	88.1	109.2	-8.9	105.0
COCC(=O)OCC(=O)Nc1cc(C(C)(C)C)nn1-c1ccccc1	0.0	·	82.2	92.1	·	93.2
CC1=CC(C)(C)N(S(=O)(=O)c2ccc(F)cc2)c2ccc(C)cc21	-7.0	·	21.7*	59.9	·	50.9
Cc1ccc2c(c1)c1ncnc(N3CCC4(CC3)OCCO4)c1n2C	4.0	-3.2	29.3*	74.5	17.8	89.6
CCc1ccc(NC(=O)CN(c2ccc3c(c2)OCO3)S(=O)(=O)c2c(C)noc2C)cc1	0.0	-2.0	98.4	104.1	-9.3	94.3
COc1ccc(C(=O)N(Cc2ccco2)Cc2cc3cc(C)ccc3[nH]c2=O)cc1OC	·	-1.9	41.4	101.6	-0.7	100.8
Cn1c(-c2ccccc2)cc2c3no[n+]([O-])c3ccc21	2.0	78.0*	19.1*	13.6*	95.1*	26.3*
COc1ccc(N2CCN(C(=O)c3cccc(N4C(=O)C5CC=CC(C)C5C4=O)c3)CC2)cc1 (centres undefined)	1.0	2.3	84.7	104.4	8.1	103.2
CCOc1cc(C2c3c(oc4cc(C)c(Cl)cc4c3=O)C(=O)N2Cc2ccco2)ccc1O (centres undefined)	-10.0	-4.0	3.1*	41.0	-29.9	53.0
COC(=O)CC(=O)CSc1nc2c(cc1C#N)CCCCC2	-6.0	-2.4	80.7	81.8	1.5	101.1
COc1cc(C#CC#CCN2CCCCC2)ccc1O	34.0	18.2	3.6*	98.1	24.1	94.5
COc1ccc(-c2nc3ccccc3[nH]2)cc1	24.0	·	45.3	63.5	·	64.1
c1ccc(-c2cccc(-c3ccccn3)n2)nc1	68.0*	87.1*	8.8*	10.0*	73.1*	29.1*
COc1ccc(-c2cnc(N)n2CC2CCCO2)cc1 (centres undefined)	14.0	2.1	91.0	90.5	63.6*	95.9
Cc1n[nH]c(C)c1N1C(=O)c2cccc3c(N4CCCCCC4)ccc(c23)C1=O	16.0	6.8	35.0*	83.5	51.3	87.3
CCOC(=O)C1=C(CSc2nc(C)cc(C)c2C#N)OC(N)=C(C#N)C1c1ccccc1 (centres undefined)	-2.0	·	81.1	98.2	·	101.5
COc1ccc2c(c1)C(c1ccccc1)=NNC(c1ccco1)=N2	5.0	·	·	·	·	·
O=c1c2ccccc2nc2ccc(NCc3ccco3)nn12	1.0	13.4	39.2*	84.8	9.0	87.5
O=C(NCCc1cn2ccsc2n1)c1cccs1	-1.0	-4.9	93.4	97.4	-4.6	105.7
c1csc(CCNc2ncnc3sc4c(c23)CCC4)c1	-8.0	40.0*	52.8	63.0	59.7	84.7
COCCCNC(=O)CCn1c(=O)c2ccccc2n(CC(=O)Nc2ccc(C)cc2C)c1=O	-5.0	-9.8	94.1	99.0	-22.9	103.1
O=C(NCc1cccc(F)c1)c1noc2c1CCCC2	1.0	59.8*	39.8*	82.9	9.9	77.8
O=S(=O)(Nc1cccc2ncccc12)c1cccs1	-2.0	76.5*	·	·	98.8*	·
SMILES	Ecoli WT expand	Jurkat viability	H69AR inhibit	HUVEC inhibit	tolC growth inh	Fibroblast inh
Cc1ccc(NC(=O)CN(C)S(=O)(=O)c2cccc3nsnc23)cc1C	-5.0	5.3	89.6	92.4	19.2	105.5
CC(=O)c1cccc(-n2c(CCC(=O)O)ccc2-c2cccs2)c1	5.0	-3.4	104.4	99.5	18.1	100.2
Cc1ccc(N(CC(=O)Nc2cccc(C)c2)S(=O)(=O)c2cccc3nonc23)cc1	-7.0	-13.7	83.1	75.3	61.9*	81.4
CN(C)c1ccc(-c2nn3c(-c4ccccc4Cl)nnc3s2)cc1	-17.0	82.2*	30.4*	35.2	-9.0	53.5
CCc1ccccc1N1C[C@@]23C=C[C@@H](O2)C(C(=O)OCC(C)C)[C@H]3C1=O (some centres undefined)	0.0	-0.9	97.6	105.3	-10.7	101.8
Cc1ccccc1-n1nc(C(=O)c2cccs2)cc(-c2nc3ccccc3[nH]2)c1=N	·	·	37.8*	71.5	·	78.0
COc1ccc(CC(=O)Nc2ccc(-c3noc(-c4cc(OC)c(OC)c(OC)c4)n3)cc2)cc1	-22.0	·	20.7*	57.2	-13.3	98.5
O=C(NCc1cccs1)C1CCN(c2ccc(S(=O)(=O)N3CCOCC3)cc2Cl)CC1	-7.0	91.1*	17.6*	53.7	20.2	58.7
O=C(Nc1nc(-c2cccs2)cs1)c1ccc(S(=O)(=O)N2CCCCC2)cc1	-8.0	31.3	78.0	80.0	30.4	94.3
CC1(C)Cc2c(sc3c2c2ncnn2c2nnc(SCC(=O)NCc4ccco4)n32)CO1	1.0	-3.6	50.3	89.8	·	98.7
CCOc1ccc(NS(=O)(=O)c2ccc(NC(C)=O)c(OC)c2)cc1	-3.0	·	·	·	·	·
